The values below come from ChEMBL document CHEMBL4814057, “4-4-(Anilinomethyl)-3-[4-(trifluoromethyl)phenyl]-1H-pyrazol-1-ylbenzoic acid derivatives as potent anti-gram-positive bacterial agents” (Eur J Med Chem, 2021).

Series [1] deals with Staphylococcus epidermidis. The experiment in a line: Antimicrobial activity against methicillin-resistant Staphylococcus epidermidis ATCC 700296 assessed as bacterial growth inhibitions by CLSI protocol based microdilution method. Type of series: functional. A general note: Broth dilution looks for growth in wells or tubes with falling amounts of substance.
For series [2], the system named is Staphylococcus aureus. Put plainly: Antimicrobial activity against methicillin-resistant Staphylococcus aureus ATCC 700699 assessed as bacterial growth inhibitions by CLSI protocol based microdilution method. Type of series: functional.
Series [3] concerns Staphylococcus aureus. Put plainly: Antimicrobial activity against methicillin-resistant Staphylococcus aureus ATCC 33592 assessed as bacterial growth inhibitions by CLSI protocol based microdilution method. The class given is functional.
Series [4] deals with Staphylococcus aureus. The experiment in a line: Antimicrobial activity against antibiotic-resistant Staphylococcus aureus BM-2312 assessed as bacterial growth inhibitions by CLSI protocol based microdilution method. The class given is functional.
For series [5], the system named is Staphylococcus aureus. The experiment in a line: Antimicrobial activity against methicillin-susceptible Staphylococcus aureus ATCC 25923 assessed as bacterial growth inhibitions by CLSI protocol based microdilution method. The class given is functional.
Series [6] deals with Bacillus subtilis. Put plainly: Antimicrobial activity against Bacillus subtilis ATCC 6623 assessed as bacterial growth inhibitions by CLSI protocol based microdilution method. Type of series: functional. In short, it runs like this: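 Broth microdilution starting at 50 µg/ml with 2-fold serial dilutions; run in triplicate.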
For series [7], the system named is Enterococcus faecium. The experiment in a line: Antimicrobial activity against vancomycin-resistant Enterococcus faecium ATCC 700221 assessed as bacterial growth inhibitions by CLSI protocol based microdilution method. Type of series: functional.
Series [8] deals with Enterococcus faecalis. The experiment in a line: Antimicrobial activity against vancomycin-susceptible Enterococcus faecalis ATCC 29212 assessed as bacterial growth inhibitions by CLSI protocol based microdilution method.
Series [9] has as its system Staphylococcus aureus. Put plainly: Antimicrobial activity against methicillin-resistant Staphylococcus aureus ATCC 33591 assessed as bacterial growth inhibitions by CLSI protocol based microdilution method. Type of series: functional.
Series [10] deals with Enterococcus faecalis. The experiment in a line: Antibiofilm activity against Enterococcus faecalis ATCC 29212 assessed as inhibition of biofilm formation at 0.5 times MIC after 24 hrs by crystal violet staining based assay relative to control. The class given is functional. In short, it runs like this: (§1)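 Overnight culture brought to 0.5 McFarland in PBS, diluted 1:100 in CAMHB with 1% glucose. Inhibition: cells plus compound (in DMSO) at 2x, 1x, 0.5xMIC, 24 h at 35 °C, triplicate. Destruction: 24 h biofilm grown without drug, washed, fresh medium with compound, further 24 h. Then washed, dried, 0.1% crystal violet, solubilized in 33% acetic acid, OD 620 nm. Controls are DMSO-only and broth-only wells.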

For series [11], the system named is Staphylococcus aureus. Put plainly: Antibacterial activity against methicillin resistant Staphylococcus aureus ATCC 700699 persisters assessed as reduction in viability at 4 times MIC measured within 4 hrs by colony counting method. The class given is functional. The settings on record: time hrs <=4. The method, boiled down:
(§2)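 Stationary-phase S. aureus from overnight CAMHB culture (35 °C, 200 rpm), washed thrice in PBS, diluted to ~5 × 10^8 CFU/ml. Incubated with antibiotic at 35 °C, 200 rpm. Aliquots taken at set times, washed, serially diluted in PBS, drop-plated (6 × 6) on TSA with 5% sheep blood. Colonies counted after 18–20 h at 35 °C. Triplicates.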

Series [12] relates to Staphylococcus aureus. The experiment in a line: Antibiofilm activity against Staphylococcus aureus ATCC 25923 assessed as destruction of biofilm formation at 2 times MIC after 24 hrs by crystal violet staining based assay relative to control. The class given is functional. In short, it runs like this:
as §1

Series [13] deals with Enterococcus faecalis. The experiment in a line: Antibacterial activity against vancomycin-intermediate Enterococcus faecalis ATCC 29212 assessed as bacterial growth inhibition by measuring fold increase in MIC after14 passages by broth dilution method. Type of series: functional, organism-based.
Series [14] relates to Staphylococcus aureus. The experiment in a line: Antibiofilm activity against Staphylococcus aureus ATCC 25923 assessed as inhibition of biofilm formation at 2 times MIC after 24 hrs by crystal violet staining based assay relative to control. Type of series: functional. Details: scale not given: the % may be the effect or the level left. In short, it runs like this:
as §1

Series [15] deals with Staphylococcus aureus. Put plainly: Antibiofilm activity against Staphylococcus aureus ATCC 25923 assessed as destruction of biofilm formation at 1 times MIC after 24 hrs by crystal violet staining based assay relative to control. Type of series: functional. In short, it runs like this:
as §1

Series [16] concerns Staphylococcus aureus. The experiment in a line: Antibacterial activity against methicillin resistant Staphylococcus aureus ATCC 700699 persisters assessed as reduction in viability at 16 times MIC by colony counting method. Type of series: functional, organism-based. The method, boiled down: as §2
Series [17] relates to Staphylococcus aureus. Put plainly: Antibacterial activity against methicillin resistant Staphylococcus aureus ATCC 700699 persisters assessed as reduction in viability at 2 times MIC measured within 4 hrs by colony counting method. Type of series: functional. Particulars: time hrs <=4. The method, boiled down: as §2
The nature of series [18]: Selectivity index, ratio of IC50 for cytotoxicity against human HEK-293T cells to MIC of antimicrobial activity against methicillin-resistant Staphylococcus aureus ATCC 700699. Type of series: toxicity, cell-based. The settings on record: read-out: Selectivity Index. The method, boiled down:
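Ratio of HEK293 IC50 to MIC. HEK293 cells (4000/well, EMEM with 10% FBS, 37 °C, 5% CO2) treated 24 h with a concentration range in DMSO. Resazurin added for 4 h, fluorescence read at ex 560/em 590 nm. IC50 fitted.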

For series [19], the system named is Enterococcus faecalis. The experiment in a line: Antibiofilm activity against Enterococcus faecalis ATCC 29212 assessed as inhibition of biofilm formation at 1 times MIC after 24 hrs by crystal violet staining based assay relative to control. The class given is functional. In short, it runs like this:
as §1

Series [20] concerns Staphylococcus aureus. Put plainly: Antibacterial activity against vancomycin-intermediate susceptible Staphylococcus aureus ATCC 25923 assessed as bacterial growth inhibition by measuring fold increase in MIC between 8 passages by broth dilution method. The class given is functional.
Series [21] has as its system Staphylococcus aureus. Put plainly: Antibiofilm activity against Staphylococcus aureus ATCC 25923 assessed as inhibition of biofilm formation at 0.5 times MIC after 24 hrs by crystal violet staining based assay relative to control. The class given is functional, organism-based. The method, boiled down: as §1
For series [22], the system named is Staphylococcus aureus. Put plainly: Antibacterial activity against methicillin resistant Staphylococcus aureus ATCC 700699 persisters assessed as reduction in viability at 8 times MIC measured within 4 hrs by colony counting method. Type of series: functional. The settings on record: time hrs <=4. The method, boiled down:
as §2

The test system of series [23] is Staphylococcus aureus. Put plainly: Bactericidal activity against Staphylococcus aureus ATCC 700699 assessed as reduction bacterial growth at 4X MIC measured after 6 hrs by time-kill kinetic assay. Type of series: functional, organism-based. The method, boiled down:
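Log-phase culture diluted to ~5 × 10^6 CFU/ml in warm CAMHB, exposed at 4xMIC, 35 °C. 20 µl samples every 2 h, 10-fold dilutions to 10^-5, 6 × 6 drop plating. CFU/ml counted after 18–24 h at 35 °C; triplicate.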

Series [24] concerns Staphylococcus aureus. The experiment in a line: Antibacterial activity against vancomycin-intermediate susceptible Staphylococcus aureus ATCC 25923 assessed as bacterial growth inhibition by measuring fold increase in MIC between 14 passages by broth dilution method. Type of series: functional.
In series [25] the test system is Staphylococcus aureus. Put plainly: Antibiofilm activity against Staphylococcus aureus ATCC 25923 assessed as destruction of biofilm formation at 0.5 times MIC after 24 hrs by crystal violet staining based assay relative to control. The class given is functional, organism-based. In short, it runs like this:
as §1

≈ marks a conversion by molar mass, not a printed value. Calls of active or inactive are those of the source. No cut-off for these calls is given here. A value given as a limit tells only on which side of the number the result lay.

For `O=C(O)c1ccc(-n2cc(CNc3ccc(F)c(F)c3F)c(-c3ccc(C(F)(F)F)cc3)n2)cc1`, the MIC (as a rule, the lowest concentration found to suppress growth) came out at 3.12 µg/mL (≈ 6.35 µM) in [1]; 1.56 µg/mL (≈ 3.17 µM) in [2]; 1.56 µg/mL (≈ 3.17 µM) in series [3]; 1.56 µg/mL (≈ 3.17 µM) in series [4]; 1.56 µg/mL (≈ 3.17 µM) in series [5]; 0.78 µg/mL (≈ 1.59 µM) in series [6]. Further, the values for the MIC in series [7] and in series [9] were 3.12 µg/mL (≈ 6.35 µM) and 1.56 µg/mL (≈ 3.17 µM), respectively. Also, the MIC result in series [8] is “inactive”.

For `O=C(O)c1ccc(-n2cc(CNc3cc(Cl)c(F)cc3F)c(-c3ccc(C(F)(F)F)cc3)n2)cc1`, the MIC in series [1] came out at 3.12 µg/mL (≈ 6.14 µM); in [2], 0.78 µg/mL (≈ 1.54 µM); in series [3] it was 1.56 µg/mL (≈ 3.07 µM); in series [4] it was 0.78 µg/mL (≈ 1.54 µM); in series [5] it was 1.56 µg/mL (≈ 3.07 µM); in series [6], 0.78 µg/mL (≈ 1.54 µM). For the same compound, the results for the minimum inhibitory concentration (MIC) in [7], in series [8] and in series [9] were 1.56 µg/mL (≈ 3.07 µM), 6.25 µg/mL (≈ 12.3 µM) and 1.56 µg/mL (≈ 3.07 µM), respectively.

For `NS(=O)(=O)c1ccc(NCc2cn(-c3ccc(C(=O)O)cc3)nc2-c2ccc(C(F)(F)F)cc2)cc1`, the minimal inhibitory concentration (MIC) came to 50 µg/mL (≈ 96.8 µM) in series [1]; 0.39 µg/mL (≈ 0.755 µM) in series [2]; 50 µg/mL (≈ 96.8 µM) in series [3]; 50 µg/mL (≈ 96.8 µM) in series [4]; 50 µg/mL (≈ 96.8 µM) in series [5]; 50 µg/mL (≈ 96.8 µM) in [6]. Also, the MIC in series [9] was found to be 50 µg/mL (≈ 96.8 µM). Further, the MIC entry in series [7] and in [8] was “inactive” each time.

Regarding `O=C(O)c1ccc(-n2cc(CNc3ccc(F)c(Cl)c3)c(-c3ccc(C(F)(F)F)cc3)n2)cc1`, the MIC in series [1] was determined as 3.12 µg/mL (≈ 6.37 µM); in series [2], 1.56 µg/mL (≈ 3.18 µM); in series [3], 0.78 µg/mL (≈ 1.59 µM); in [4], 0.78 µg/mL (≈ 1.59 µM); in series [5], 0.78 µg/mL (≈ 1.59 µM); in series [6] it was 0.78 µg/mL (≈ 1.59 µM). Moreover, the minimal inhibitory concentration (MIC) amounted to 1.56 µg/mL (≈ 3.18 µM) in series [7], 6.25 µg/mL (≈ 12.8 µM) in series [8] and 0.78 µg/mL (≈ 1.59 µM) in series [9].

For `O=C(O)c1ccc(-n2cc(CNc3cc(Cl)c(F)c(Cl)c3)c(-c3ccc(C(F)(F)F)cc3)n2)cc1`, the result in series [10], in series [13], in [19], in series [21] and in series [25] was inactive. Further, the Activity is 1 log10CFU/ml in [11]; 70% in [12]; more than 85% in series [14]; 55% in series [15]; 1 log10CFU/ml in series [17]; 1 log10CFU/ml in series [22]. Also, the minimum inhibitory concentration (MIC) in [1], in series [2], in series [3], in series [4], in [5] and in series [6] was 0.78 µg/mL (≈ 1.49 µM) each time. In addition, the MIC in series [7] was found to be 0.78 µg/mL (≈ 1.49 µM); in [8], 1.56 µg/mL (≈ 2.98 µM); in series [9], 0.78 µg/mL (≈ 1.49 µM). For the same compound, the outcome in series [16] and in series [23] was Active. Also, the selectivity ratio in series [18] was determined as 33. Further, the “fold change (FC)” value in series [20] and in series [24] was 2 each time.
